From PubChem BioAssay
Hits are enriched below; roughly 3.1% of the tested compounds scored in any of these assays.
HSF1 inhib – HSF1 inhibition | AID 2098 | activity change, negative = inhibition, % at 7.5 µM (by protocol) | NIH3T3-HGL HSE-luciferase, MG132-induced, luminescence 8 h; hits give low values | 300,000 compounds, 0.77% hits;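 active = more than half of replicate wells show activity change below -50%, luminescence cut by over half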;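 note: luciferase reports HSF-1 transcriptional activity via heat shock element; 0% = median of DMSO wells and -100% = zero luminescence signal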
HKDC1 inh – inhibitors of human hexokinase HKDC1 | Q2TB90 | recombinant HKDC1, G6PDH/diaphorase resazurin coupled fluorescence | inhibition, % at 20 µM | 340,000 compounds, 0.16% hits;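 active = inhibition above about 35% when tested at 20 µM, limit read from the data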;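 note: plate controls were DMSO wells with enzyme for no effect and DMSO wells lacking enzyme for full effect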
Target sequence (Q2TB90 whole entry, looked up): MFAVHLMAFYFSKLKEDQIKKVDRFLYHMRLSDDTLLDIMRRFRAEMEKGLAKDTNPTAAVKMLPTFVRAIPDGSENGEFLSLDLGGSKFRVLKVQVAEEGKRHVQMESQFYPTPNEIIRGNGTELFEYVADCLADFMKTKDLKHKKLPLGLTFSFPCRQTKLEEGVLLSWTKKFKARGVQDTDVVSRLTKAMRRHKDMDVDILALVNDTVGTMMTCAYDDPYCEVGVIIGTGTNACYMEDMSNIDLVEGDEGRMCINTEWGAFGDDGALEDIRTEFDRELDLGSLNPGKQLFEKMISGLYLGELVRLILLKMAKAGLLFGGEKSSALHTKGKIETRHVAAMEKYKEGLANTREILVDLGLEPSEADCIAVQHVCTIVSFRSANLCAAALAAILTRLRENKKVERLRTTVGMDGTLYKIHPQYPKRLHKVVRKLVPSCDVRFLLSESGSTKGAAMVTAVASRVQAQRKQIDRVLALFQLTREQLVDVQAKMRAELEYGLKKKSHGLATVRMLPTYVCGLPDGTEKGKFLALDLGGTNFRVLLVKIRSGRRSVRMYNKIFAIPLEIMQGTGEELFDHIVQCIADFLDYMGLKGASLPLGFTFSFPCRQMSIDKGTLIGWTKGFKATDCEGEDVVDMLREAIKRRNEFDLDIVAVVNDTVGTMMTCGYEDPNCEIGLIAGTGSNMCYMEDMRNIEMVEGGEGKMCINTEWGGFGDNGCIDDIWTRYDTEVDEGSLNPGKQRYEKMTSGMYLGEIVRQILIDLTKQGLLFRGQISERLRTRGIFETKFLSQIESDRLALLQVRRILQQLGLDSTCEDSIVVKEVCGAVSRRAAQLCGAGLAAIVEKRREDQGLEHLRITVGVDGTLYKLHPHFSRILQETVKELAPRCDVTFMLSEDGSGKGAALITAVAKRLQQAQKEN
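System: Recombinant HKDC1 hexokinase | Amount: HKDC1 at 5 µg/mL | Reagent: Glucose with 1 mM ATP | Doses: Single 20 µM dose | Incubation: Reaction time 90 min, room temperature, protected from light | Signal: Coupled resazurin fluorescence, excitation 525 nm, emission 613 nm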
TbHK1 inh – blocks Trypanosoma brucei hexokinase 1 activity; AID 1430; inhibition, % at 10 µM; recombinant TbHK1, G6PDH-coupled NADH A340; 220,000 compounds, 0.11% hits;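 active = inhibition of 50% or more in the single-dose primary screen; inactive = inhibition below 50%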
Hsp70 activator – Hsp70 transcriptional activation, primary screen. HeLa Hsp70 promoter luciferase reporter, luminescence; scaled: vehicle 0, proteasome-inhibitor control 100%. activation, % at 10 µM. 200,000 compounds, 0.04% hits;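 active = activation above the mean across all tested compounds plus 3 SD, cutoff set per campaign, cut at about 5.5% in these data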;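 note: 100% = MG132 at 30 µM as the positive control and 0% = DMSO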
HSF1 activator – increases HSF-1 driven luciferase reporter signal. NIH3T3-HGL HSF-1 luciferase reporter, MG132, 8 h; 100% = twice DMSO control signal. activation, % at 9 µM. 300,000 compounds, 1.7% hits. AID 504408;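 active = mean replicate activation of at least 50% with a set share of replicates each reaching 50%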;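 note: 0% = median of the neutral control wells and 100% = twice that signal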
HSP90 inh – blocks HSP90-mediated luciferase refolding in reticulocyte lysate | Rabbit reticulocyte lysate, luciferase refolding luminescence, 3 h | inhibition, % at 5.6 µM | 290,000 compounds, 0.91% hits;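 active = inhibition above the screen-wide mean plus 3 SD, computed separately per campaign, cut at about 16% in these data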;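 note: 0% = DMSO wells and 100% = 60 µM geldanamycin wells; inhibitors lower the luminescence because luciferase stays unfolded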
* marks the source's active call; other numbers are inactive results; i = inactive; · = no result shown.

SMILES | HSF1 inhib | HKDC1 inh | TbHK1 inh | Hsp70 activator | HSF1 activator | HSP90 inh
O=C(COC(=O)c1ccc(O)cc1O)c1ccc(Cl)cc1 | 53.3 | -0.3 | · | · | 61.3* | ·
Cc1cccc(Nc2nnc(SCC(=O)Nc3cccc(S(=O)(=O)N4CCCCC4)c3)s2)c1 | 16.2 | -2.2 | 27.8 | -0.1 | 58.3* | -2.9
O=C(Nc1ccc(Cl)cc1F)C1CC(=O)N(Cc2ccco2)C1 (configuration not stated) | · | -3.2 | · | · | · | ·
CC(C)c1ccc(/C=C(\NC(=O)c2ccccc2)C(=O)NCCCn2ccnc2)cc1 | 22.3 | 4.1 | · | · | 58.7* | -0.7
Cc1cc(C)cc(C(=O)Nc2cccnc2Cl)c1 | 4.8 | -2.4 | · | · | 14.5 | 0.6
CC(OC(=O)c1cccc(S(=O)(=O)N(C)C)c1)C(=O)NCC(=O)Nc1ccc(F)c(F)c1F (configuration not stated) | · | -3.6 | · | · | · | ·
O=C(Nc1cccc2c1CCCC2)c1cc([N+](=O)[O-])ccc1Cl | 31.1 | -5.2 | 2.6 | 0.3 | 54.6* | -2.7
Cc1cc(Cl)ccc1OCc1cn2cccnc2n1 | 77.8 | -4.9 | -7.4 | 0.4 | 94.3* | -4.8
C/C(N)=C(/C#N)C(=O)COC(=O)c1cc(C)n(-c2ccc(F)cc2)c1C | 52.4 | 0.2 | 0.9 | -0.1 | 84.2* | 0.2
O=C(Nc1ccc([N+](=O)[O-])cc1)C(=O)Nc1cccc(C(=O)O)c1 | -70.8* | -4.5 | -14.3 | · | -76.5 | 78.1*
COc1ccccc1-c1sc2ccccc2c1C#Cc1ccc(N(C)C)cc1 | · | 3.1 | · | · | · | ·
O=C(CSC1CS(=O)(=O)c2cc([N+](=O)[O-])ccc21)NNC(=O)c1ccc(Cl)cc1 (configuration not stated) | 16.3 | -2.3 | 1.0 | · | 61.3* | -1.6
Cc1c(CC(=O)O)c(=O)oc2cc(OCc3ccc(Br)cc3)ccc12 | -5.4 | 1.7 | · | · | 8.0 | 16.9*
COc1ccc(O)c(/C=N/NC(=S)NCCc2ccccc2)c1 | 2.8 | -24.0 | · | · | 12.8 | -1.2
Cc1cc(C)cc(SCc2noc(C(=O)NCc3ccccc3)c2C(=O)NCc2ccccc2)c1 | -60.0* | -2.3 | -6.9 | · | -67.5 | ·
COc1cccc(NC(=O)n2ncc3c(C)cccc32)c1 | 2.6 | -1.4 | · | · | 2.2 | 35.3*
Cc1nnnn1/C(=C\c1ccccc1)C(=O)OCC(=O)Nc1ccc(Cl)cc1F | 341.3 | -3.7 | · | · | 333.5* | ·
Cc1ccc(-n2ncc(Br)c(Br)c2=O)cc1 | -84.6* | -0.2 | 2.7 | 4.9 | -85.5 | -0.1
O=C(N/N=C/c1cccc(F)c1)c1csc2c1CCCC2 | 23.8 | 7.5 | 2.2 | 0.0 | 38.8 | -10.2
CCOC(=O)C(=CNc1ccc(N2CCCCC2)c(S(=O)(=O)Nc2ccccc2OC)c1)C(=O)OCC | · | -6.4 | · | · | · | ·
O=C(N/N=C/c1ccc(N2CCCCC2)o1)C(O)(c1ccccc1)c1ccccc1 | 37.7 | · | -11.8 | -0.4 | 65.8* | 0.5
O=C(O)c1ccn(Cn2cnc3ccccc32)n1 | -75.3* | -4.4 | -4.1 | 0.1 | -79.8 | 0.2
NC1=C(Br)C(=O)c2ccccc2C1=O | 7.4 | -11.0 | 7.2 | · | 31.0 | 8.6
CN(C(=O)c1ccc(NC(=O)Cc2cccc(NC(=O)C3CCCN(C(=O)C4CCCC4)C3)c2)cc1)C1CCCC1 (configuration not stated) | · | -1.7 | · | · | · | ·
CCN(c1ccc(OC)cc1)c1ncnc2nc[nH]c12 | -63.9* | 3.0 | 4.0 | -0.1 | -71.5 | -1.2
SMILES | HSF1 inhib | HKDC1 inh | TbHK1 inh | Hsp70 activator | HSF1 activator | HSP90 inh
COc1ccc(NCc2nnc(SCC(=O)Nc3cccc(C)c3)o2)cc1 | -54.2* | 12.9 | -2.1 | 0.1 | -60.8 | -4.0
COc1ccc(NC(=O)C2Cc3ccccc3C(=O)O2)cc1 (configuration not stated) | -70.9* | -0.7 | 6.2 | · | -76.1 | ·
O=[N+]([O-])c1ccccc1Nc1cccnc1 | -42.1 | -5.0 | · | · | -55.5 | ·
CCOC(=O)c1cccc(NC(=O)CC2Oc3ccccc3NC2=O)c1 (configuration not stated) | -1.3 | -3.6 | · | · | -9.1 | -0.8
Nc1nonc1-n1nnc(C(=O)N/N=C/c2ccc(O)cc2)c1COc1ccc(F)cc1 | -3.0 | -7.1 | -21.6 | · | -8.1 | 0.3
Cc1cccc(Nc2nc(N)c([N+](=O)[O-])c(NCc3ccccc3)n2)c1 | 7.6 | 5.0 | -11.5 | · | 20.2 | 2.9
COCCn1c(C)cc(C(=O)COC(=O)c2ccc(Cl)c(S(N)(=O)=O)c2)c1C | -60.5* | 1.8 | · | · | -62.4 | ·
O=C(/C=C/c1ccc2c(c1)OCO2)c1ccc(F)cc1 | 8.8 | 13.1 | -6.9 | 0.3 | 25.8 | -3.1
CCOC(=O)c1ccc(NC(=O)Cn2ncc(Cl)c(Cl)c2=O)cc1 | -93.5* | 22.1 | 8.6 | 5.8* | -94.2 | 3.0
CCN(CC)CCNC(=O)C1(O)c2cc(Br)ccc2NC(=O)N1c1ccccc1 (configuration not stated) | -5.9 | -1.9 | · | · | -10.4 | 2.3
CCOc1cc(/C=N/NC(=O)C(O)(c2ccccc2)c2ccccc2)ccc1OC(=O)c1ccco1 | 10.2 | -0.1 | · | · | -2.8 | ·
COc1ccc(CCNC(=O)Cn2nnc(-c3cccc(OC)c3OC)n2)cc1OC | 12.6 | -4.3 | -1.0 | -0.4 | 3.4 | 6.3
Cc1noc(C)c1CSc1ncnc2sc3c(c12)CCC3 | -73.0* | · | 2.5 | -0.1 | -78.4 | 1.1
Cc1ccc(COc2ccc(C)nc2[N+](=O)[O-])cc1 | 29.5 | -0.9 | -1.7 | · | 74.5* | 13.1
O=C(Cn1nnc(-c2ccncc2)n1)N1CCc2ccccc21 | 6.4 | -10.7 | -2.5 | -0.4 | -7.7 | 2.0
COc1ccc(-c2cc(-c3ccc(C)cc3)n[nH]2)c(O)c1 | 7.6 | -0.3 | · | · | 31.3 | -1.7
Cc1ccccc1NC(=O)c1cn2c(nc3ccccc32)c(C#N)c1C | -0.9 | -8.3 | -5.7 | · | -12.8 | -1.9
Cc1c(NC(=O)COC(=O)Cc2ccc(F)cc2)c(=O)n(-c2ccccc2)n1C | -7.1 | -3.3 | · | · | -9.2 | ·
COc1ccccc1N1CCN(/N=C/C(Cl)=C/c2ccccc2)CC1 | 19.3 | 2.7 | -23.4 | · | 54.5* | 3.2
COc1ccc(N2C(=O)C(Cl)=C(N3CCOCC3)C2=O)cc1 | -2.9 | -2.6 | · | · | 4.0 | 4.4
Cc1ccc(OCc2ccc(C(=O)N3CCCC3)o2)cc1C | 45.6 | 1.2 | · | · | 61.2* | -3.1
NS(=O)(=O)c1ccc(Nc2nc(-c3ccc(F)cc3)cs2)cc1 | 15.7 | 15.3 | -5.0 | -0.2 | 13.9 | -4.2
Cn1c(-c2sc3cc(C(F)(F)F)cnc3c2-c2cccnc2)n[nH]c1=S | -85.4* | -2.8 | -20.9 | 1.5 | -88.0 | -2.5
Nc1nnc(Sc2ccc(Cl)cc2[N+](=O)[O-])s1 | 7.6 | -10.3 | 2.1 | -0.3 | 13.9 | 2.5
C/C(=N\NC(=O)c1ccc(Cl)c(Cl)c1)c1ccc(Br)s1 | -2.4 | -3.3 | -1.7 | -0.4 | -11.5 | -3.4
CNC(=O)c1c(NC(=O)CCS(=O)(=O)c2ccc(F)cc2)sc(C)c1C | -5.2 | -2.2 | · | · | -17.1 | ·
